Test results published in ChEMBL document CHEMBL1142567, “Inhibition of leukotriene biosynthesis by stilbenoids from Stemona species” (J Nat Prod, 2005).
Calls of active or inactive are those of the source. The rule behind the calls is not given here.

Experiments:
Format in all cases: functional
[1] = Ex vivo inhibition of leukotriene formation in calcium ionophore activated human neutrophilic granulocyte by ELISA
Summary of the method: (§1)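 Human neutrophil granulocytes carrying 5-LOX activity, isolated by sedimentation rate and lysis tolerance. Cells activated with calcium ionophore, then incubated with test sample and arachidonic acid. Reaction stopped with formic acid and centrifuged. Supernatant diluted 50-fold; LTB4 measured by competitive EIA (18 h, 4 °C; Ellman's development; 412 nm). Samples tested at 50, 25, 10, 5 and 1 µM in duplicate. Inhibition given as percent of control; IC50 by probit-log analysis. Trypan blue viability check.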

[2] = (§2) Ex vivo inhibition of leukotriene formation in calcium ionophore activated human neutrophilic granulocyte at 50 uM by ELISA; summary of the method: as §1
Homo sapiens = organism: Homo sapiens; assay: as §2; summary of the method: as §1
[3] = Ex vivo inhibition of leukotriene formation in calcium ionophore activated human neutrophilic granulocyte at 25 uM by ELISA; summary of the method: as §1

Structure (SMILES) | IC50 [1] [µM] | inhibition at 50 µM [2] [%] | Activity (Homo sapiens) | inhibition at 25 µM [3] [%]
Oc1cc(O)cc(CCc2ccccc2)c1 [DIHYDROPINOSYLVIN] | > 50 | 10 | – | –
CC[C@@H]1[C@H]2CCCCN3[C@H]2[C@@H](C[C@H]3[C@@H]2C[C@H](C)C(=O)O2)[C@H]2[C@@H]1OC(=O)[C@H]2C [NEOTUBEROSTEMONINE] | > 50 | – | inactive | –
Oc1cc(O)cc(/C=C/c2ccccc2)c1 [PINOSYLVIN] | 22.7 | – | – | –
Oc1ccc(/C=C/c2cc(O)cc(O)c2)cc1 [RESVERATROL] | > 50 | < 10 | – | –
COc1c(O)ccc2c1CCc1cc(O)c(C)c(OC)c1-2 [STEMANTHRENE A] | 8.5 | – | – | –
COc1cc2c(c(O)c1C)-c1ccc(O)c(OC)c1CC2 [STEMANTHRENE B] | – | – | – | 100
COc1c(O)ccc2c1CCc1c(C)c(O)c(C)c(OC)c1-2 [STEMANTHRENE C] | – | – | – | 100
COc1cc(O)c(C)c2c1-c1ccc(O)c(OC)c1CC2 [STEMANTHRENE D] | 4.8 | – | – | –
COc1cc(O)cc(-c2cc3c(O)cccc3o2)c1 [STEMOFURAN B] | 23.3 | – | – | –
Cc1c(O)cc(-c2cc3ccccc3o2)cc1O [STEMOFURAN C] | > 50 | 10 | – | –
COc1cc(O)c(C)c(-c2cc3c(O)cccc3o2)c1 [STEMOFURAN D] | 30.3 | – | – | –
COc1cc(-c2cc3c(O)c(C)ccc3o2)c(C)c(O)c1C [STEMOFURAN G] | 3.7 | – | – | –
COc1cc(-c2cc3c(O)cccc3o2)c(C)c(OC)c1C [STEMOFURAN J] | 26.3 | – | – | –
COc1ccccc1CCc1cc(O)cc(O)c1 [STILBOSTEMIN A] | > 50 | < 10 | – | –
Cc1c(O)cc(CCc2ccccc2)cc1O [STILBOSTEMIN B] | > 50 | 10 | – | –
COc1ccccc1CCc1cc(O)c(C)c(O)c1 [STILBOSTEMIN D] | > 50 | < 10 | – | –
COc1cc(O)c(C)c(CCc2cccc(O)c2OC)c1 [STILBOSTEMIN F] | > 50 | < 10 | – | –
COc1cc(CCc2cccc(O)c2OC)cc(O)c1C [STILBOSTEMIN G] | 25.8 | – | – | –
CC[C@@H]1[C@H]2CCCCN3[C@H]2[C@H](C[C@H]3[C@@H]2C[C@H](C)C(=O)O2)[C@@H]2[C@H]1OC(=O)[C@H]2C [TUBEROSTEMONINE] | > 50 | – | inactive | –
CC(c1cc2ccccc2s1)N(O)C(N)=O (centres undefined) [ZILEUTON] | 10.4 | – | – | –
